One assay is filed under the species Mus musculus. In words: Minimal effective peroral dose in mouse reserpine hypothermia test. Type of assay: functional. Conditions: po, read-out: MED.
Assay [1] addresses T1, Phosphodiesterase 4 (Rattus norvegicus, UniProt P14270+P14646+P14644+P54748). In words: Inhibition of [3H]cAMP (NEN NET-275) binding to Calcium-Independent Phosphodiesterase from rat brain. The procedure, abridged:
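Enzyme from fresh rat brain (Davis method). Test compound or vehicle with enzyme in [3H]cAMP substrate in Tris-HCl/MgCl2 buffer, 37 °C for 8 min, in triplicate. Stopped by boiling 2 min. Carrier 5'-AMP added; boronate affinity gel separated [3H]-5'-AMP from cAMP, and product counted by scintillation. IC50 from dose-response curves of three log concentrations, each in triplicate.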

In assay [2] the target is T1, Phosphodiesterase 4. Description: Inhibition of [3H]rolipram binding to rat brain membranes. Type of assay: cell membranes, Membrane. The procedure, abridged:
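Rat brain homogenized in ice-cold 50 mM Tris/1.2 mM MgCl2, pH 8.0, washed twice by centrifugation and used at 0.5 mg protein/mL. Incubated with [3H]rolipram and test compound at various concentrations for 30 min at 25 °C, in triplicate. Glass-fiber filtration, three ice-cold washes, scintillation counting. IC50 from semilog plots of percent inhibition vs concentration.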

For `COC(=O)c1cccc(Oc2ncccc2C(=O)NCc2ccccc2)c1`, the minimal effective dose in the assay listed under Mus musculus is 0.001 mg/kg. In addition, the IC50 turned out to be 1.4 µM at Phosphodiesterase 4 [1] and 6.6 µM on Phosphodiesterase 4 [2].

Turning to `O=C(NCc1ccccc1)c1cccnc1Oc1cccc(C(F)(F)F)c1`, the minimal effective dose in the assay filed under Mus musculus came to 3.2 mg/kg. The figures for the IC50 on Phosphodiesterase 4 [1] and at Phosphodiesterase 4 [2] were 6.5 µM and 54 µM, respectively.

For the compound `O=C(NCc1ccccc1)c1cccnc1Oc1ccccc1`, the minimal effective dose in the assay filed under Mus musculus came to 0.32 mg/kg. The IC50 is 1.8 µM on Phosphodiesterase 4 [1] and 49 µM on Phosphodiesterase 4 [2].

For the compound `O=C(NCc1ccccc1)c1cccnc1Oc1ccc(F)cc1`, the minimal effective dose in the assay filed under Mus musculus was found to be 0.01 mg/kg. Further, the IC50 turned out to be 2.9 µM on Phosphodiesterase 4 [1] and 37 µM at Phosphodiesterase 4 [2].

As to `N#Cc1cccc(Oc2ncccc2C(=O)NCc2ccccc2)c1`, in the assay listed under Mus musculus, the minimal effective dose turned out to be 0.1 mg/kg. Moreover, the IC50 at Phosphodiesterase 4 [1] amounted to 9.8 µM; at Phosphodiesterase 4 [2], 22 µM.

For the compound `CC(C)NC(=O)c1cccnc1Oc1ccc(F)cc1`, the minimal effective dose in the assay filed under Mus musculus was determined as 0.001 mg/kg. In addition, the IC50 came to 3.1 µM on Phosphodiesterase 4 [1] and 26 µM at Phosphodiesterase 4 [2].

Turning to `O=C(NCc1ccccc1)c1cccnc1Oc1ccccc1F`, the minimal effective dose in the assay filed under Mus musculus came to 0.01 mg/kg. Moreover, the values for the IC50 at Phosphodiesterase 4 [1] and at Phosphodiesterase 4 [2] were 10 µM and greater than 100 µM, respectively.

Take `O=C(NCc1ccc(F)cc1)c1cccnc1Oc1ccc(F)cc1`: the minimal effective dose in the assay listed under Mus musculus was 0.01 mg/kg. The IC50 at Phosphodiesterase 4 [1] came out at 4 µM; on Phosphodiesterase 4 [2], 51 µM.

As to `COc1ccc(CNC(=O)c2cccnc2Oc2ccc(F)cc2)cc1`, the minimal effective dose in the assay filed under Mus musculus was 3.2 mg/kg. Besides, the IC50 came to 0.73 µM at Phosphodiesterase 4 [1] and 26 µM at Phosphodiesterase 4 [2].

`O=C(NCc1ccccc1)c1cccnc1OC1CC2CCC1C2` (stereo unspecified): the minimal effective dose in the assay filed under Mus musculus is 1 mg/kg. Also, the IC50 was found to be 0.22 µM on Phosphodiesterase 4 [1] and 27 µM on Phosphodiesterase 4 [2].

For `O=C(NCc1ccccc1)c1cccnc1Oc1cccc(F)c1`, the minimal effective dose in the assay listed under Mus musculus was 0.01 mg/kg. For the same compound, the IC50 came to 1.8 µM on Phosphodiesterase 4 [1] and 29 µM on Phosphodiesterase 4 [2].

Turning to `O=C(Nc1ccccc1)c1cccnc1Oc1ccc(F)cc1`, in the assay filed under Mus musculus, the minimal effective dose is 0.001 mg/kg. Also, the IC50 was 2.2 µM at Phosphodiesterase 4 [1] and 43 µM at Phosphodiesterase 4 [2].

Regarding `O=C(NCc1ccccc1)c1cccnc1Oc1ccc(Cl)c(Cl)c1`, the minimal effective dose in the assay filed under Mus musculus was greater than 3.2 mg/kg. In addition, the IC50 on Phosphodiesterase 4 [1] is 2.2 µM; at Phosphodiesterase 4 [2] it was 19 µM.

With `COc1ccccc1Oc1ncccc1C(=O)NCc1ccccc1`, the minimal effective dose in the assay listed under Mus musculus is greater than 3.2 mg/kg. For the same compound, the IC50 on Phosphodiesterase 4 [1] was greater than 10 µM; at Phosphodiesterase 4 [2] it was greater than 100 µM.

As to `COc1ccc(Oc2ncccc2C(=O)NCc2ccccc2)cc1`, the minimal effective dose in the assay listed under Mus musculus worked out at 0.01 mg/kg. Also, the results for the IC50 at Phosphodiesterase 4 [1] and on Phosphodiesterase 4 [2] were 3.1 µM and 100 µM, respectively.

For `Cc1ccc(CNC(=O)c2cccnc2Oc2ccc(F)cc2)cc1`, the minimal effective dose in the assay listed under Mus musculus came out at 0.001 mg/kg. Also, the IC50 worked out at 0.54 µM at Phosphodiesterase 4 [1] and 25 µM at Phosphodiesterase 4 [2].

With `COc1cccc(Oc2ncccc2C(=O)NCc2ccccc2)c1`, the minimal effective dose in the assay listed under Mus musculus is 0.01 mg/kg. For the same compound, the IC50 at Phosphodiesterase 4 [1] turned out to be 2.5 µM; on Phosphodiesterase 4 [2], 23 µM.

The term IC50 denotes the concentration needed to halve the response being measured.

Values taken from ChEMBL document CHEMBL1125837, “Nicotinamide ethers: novel inhibitors of calcium-independent phosphodiesterase and [3H]rolipram binding” (J Med Chem, 1991).
